Converted amounts (≈) assume the structure as drawn. The source made the active and inactive calls. The calls are words filed in the database; no cut-off is given here.
Legend:
[1] = system: Staphylococcus aureus; experiment: Antibacterial activity against Staphylococcus aureus ATCC 29213 after 18 hrs by broth microdilution method; type: functional, organism-based; conditions: ATCC 29213, 18 h
In short: (§1)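 Broth microdilution per CLSI for water-insoluble agents: twofold serial dilutions made in DMSO at 100x final, diluted in Mueller Hinton broth to 1% final DMSO; 5x10^5 cfu/mL bacteria exposed 18 h at 37 °C with positive, growth and sterility controls. MIC = lowest concentration giving complete growth inhibition (turbidity and XTT reduction); IC50 from OD600 dose-response inflection point.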

[2] = system: Escherichia coli; experiment: Antibacterial activity against Escherichia coli ATCC 25922 at 5 to 100 ug after 18 hrs by agar disk-diffusion method; type: functional, organism-based
In short: (§2)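 Agar disk diffusion per CLSI: compound loaded on sterile 6 mm paper disks, dried, placed on Mueller Hinton agar lawned with bacteria at McFarland 0.5; cefotaxime positive and DMSO solvent controls; 37 °C for 18 h; zone of inhibition diameter measured to nearest whole mm.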

[3] = system: Staphylococcus aureus; experiment: Antibacterial activity against methicillin/ciprofloxacin-resistant Staphylococcus aureus ATCC 2673 clinical isolate at 5 to 100 ug after 18 hrs by agar disk-diffusion method; type: functional
In short: (§3)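 CLSI agar disk diffusion: 5 to 100 µg compound loaded on 6 mm sterile paper disks, dried, placed on Mueller Hinton agar lawned with McFarland 0.5 bacterial suspension; cefotaxime positive and DMSO solvent controls run alongside; 18 h at 37 °C, inhibition zone diameter read to nearest whole mm.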

[4] = system: Staphylococcus aureus; experiment: Antibacterial activity against Staphylococcus aureus ATCC 29213 assessed as bleb formation at 0.5 times MIC after 18 hrs by scanning electron microscopic method; type: functional, organism-based
In short: (§4)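 Bacterial suspension (5x10^5 cfu/mL) exposed to compound at 0.5x and 1x MIC for 18 h at 37 °C alongside untreated control; centrifuged 10,000 rpm 10 min, pellets washed twice in normal saline, then processed for scanning electron microscopy.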

[5] = system: Candida albicans; experiment: Antifungal activity against Candida albicans ATCC 90028 at 30 ug after 24 hrs by agar disk-diffusion method; type: functional; conditions: ATCC 90028, 24 h, read-out: DIZ
In short: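 Candida disk diffusion on MHA with 2% glucose and 0.5 µg/mL methylene blue, following CLSI antifungal guidance; paper disks loaded with compound; incubated 37 °C for 24 h; zone of inhibition diameter read.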

[6] = system: Staphylococcus aureus; experiment: Antibacterial activity against methicillin/ciprofloxacin/chloramphenicol-resistant Staphylococcus aureus ATCC 1704 clinical isolate after 18 hrs by broth microdilution method; type: functional, organism-based; conditions: ATCC 1704, 18 h; in short: as §1
[7] = system: Staphylococcus aureus; experiment: Antibacterial activity against methicillin/ciprofloxacin-resistant Staphylococcus aureus ATCC 2673 clinical isolate after 18 hrs by broth microdilution method; type: functional, organism-based; conditions: ATCC 2673, 18 h; in short: as §1
[8] = system: Staphylococcus aureus; experiment: Potentiation of ciprofloxacin-induced antibacterial activity against Staphylococcus aureus ATCC 29213 assessed as decrease in […] at 2 ug/ml after 18 hrs by checkerboard microdilution method relative to control; type: functional
In short: (§5)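 Checkerboard microdilution: 5x10^5 cfu/mL bacteria exposed to twofold serial dilutions of compound and antibiotic, alone and combined (0.03–32 µg/mL), 18 h at 37 °C. ΣFIC: ≤0.5 synergy; >0.5–1 additive; >1–4 indifferent; >4 antagonism.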

[9] = system: Staphylococcus aureus; experiment: Potentiation of cefotaxime-induced antibacterial activity against Staphylococcus aureus ATCC 29213 assessed as decrease in cefotaxime MIC at 2 ug/ml after 18 hrs by checkerboard microdilution method relative to control; type: functional; in short: as §5
[10] = system: Staphylococcus aureus; experiment: Potentiation of cefotaxime-induced antibacterial activity against Staphylococcus aureus ATCC 29213 assessed as FICI index at 2 ug/ml after 18 hrs by checkerboard microdilution method relative to control; type: functional; in short: as §5
[11] = system: Staphylococcus aureus; experiment: Antibacterial activity against Staphylococcus aureus ATCC 29213 assessed as disruption of cell membrane at 0.5 times MIC after 18 hrs by scanning electron microscopic method; type: functional, organism-based; in short: as §4
[12] = system: Staphylococcus aureus; experiment: Antibacterial activity against Staphylococcus aureus ATCC 29213 assessed as shriveling at 0.5 times MIC after 18 hrs by scanning electron microscopic method; type: functional, organism-based; in short: as §4
[13] = system: Pseudomonas aeruginosa; experiment: Antibacterial activity against Pseudomonas aeruginosa at 5 to 100 ug after 18 hrs by agar disk-diffusion method; type: functional, organism-based; in short: as §2
[14] = system: Staphylococcus aureus; experiment: Potentiation of ciprofloxacin-induced antibacterial activity against Staphylococcus aureus ATCC 29213 assessed as FICI index at 2 ug/ml after 18 hrs by checkerboard microdilution method relative to control; type: functional; in short: as §5
[15] = system: Staphylococcus aureus; experiment: Potentiation of vancomycin-induced antibacterial activity against Staphylococcus aureus ATCC 29213 assessed as decrease in […] at 2 ug/ml after 18 hrs by checkerboard microdilution method relative to control; type: functional; in short: as §5
[16] = system: Staphylococcus aureus; experiment: Potentiation of amikacin-induced antibacterial activity against Staphylococcus aureus ATCC 29213 assessed as FICI index at 2 ug/ml after 18 hrs by checkerboard microdilution method relative to control; type: functional; in short: as §5
[17] = system: Staphylococcus aureus; experiment: Potentiation of vancomycin-induced antibacterial activity against Staphylococcus aureus ATCC 29213 assessed as FICI index at 2 ug/ml after 18 hrs by checkerboard microdilution method relative to control; type: functional; in short: as §5
[18] = system: HEK293; experiment: Cytotoxicity against HEK293 cells assessed as decrease in cell viability at 1 to 200 uM after 24 hrs by Alamar Blue assay; type: cell-based; conditions: human, hek293, 24 h
In short: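 HEK293 cells in DMEM HG, 10% FBS, 1% pen-strep, 37 °C 5% CO2, passage under 30, used at 80% confluency; seeded 1×10^4/well, after 24 h washed and treated 24 h with 1–200 µM in complete medium; alamar blue (0.15 mg/mL) added for 4 h, absorbance 570 and 600 nm; viability relative to untreated cells as 100%.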

[19] = system: Staphylococcus aureus; experiment: Antibiofilm activity against Staphylococcus aureus ATCC 29213 after 18 hrs by XTT-menadione assay; type: functional
In short: (§6)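 Biofilms grown 24 h at 37 °C from suspension at OD600 0.1 in tryptic soy broth with 1% glucose, washed twice with saline, exposed 18 h at 37 °C to twofold serial dilutions; growth and sterility controls. Read by XTT (0.5 mg/mL)–menadione (10 µM) in MHB, 1 h dark at 37 °C, absorbance 450 nm; MBIC50 and MBIC100 = 50% and 100% inhibition.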

[20] = system: Staphylococcus aureus; experiment: Antibacterial activity against methicillin/ciprofloxacin/chloramphenicol-resistant Staphylococcus aureus ATCC 1704 clinical isolate at 5 to 100 ug after 18 hrs by agar disk-diffusion method; type: functional; in short: as §3
[21] = system: Staphylococcus aureus; experiment: Antibacterial activity against Staphylococcus aureus ATCC 29213 at 30 ug after 18 hrs by agar disk-diffusion method; type: functional; conditions: ATCC 29213, 18 h, read-out: DIZ; in short: as §2
[22] = system: Staphylococcus aureus; experiment: Potentiation of amikacin-induced antibacterial activity against Staphylococcus aureus ATCC 29213 assessed as decrease in […] at 2 ug/ml after 18 hrs by checkerboard microdilution method relative to control; type: functional; in short: as §5
[23] = system: Staphylococcus aureus; experiment: Antibiofilm activity against Staphylococcus aureus ATCC 29213 at 128 ug/ml after 18 hrs by XTT-menadione assay relative to control; type: functional; in short: as §6

SMILES: C[C@H](CCC(=O)NCCNCCNC(=O)CC[C@@H](C)[C@H]1CC[C@H]2[C@@H]3[C@H](O)C[C@@H]4C[C@H](O)CC[C@]4(C)[C@H]3C[C@H](O)[C@]12C)[C@H]1CC[C@H]2[C@@H]3[C@H](O)C[C@@H]4C[C@H](O)CC[C@]4(C)[C@H]3C[C@H](O)[C@]12C
- IC50 [1]: 2.87 µg/mL (≈ 3.25 µM)
- MIC [1]: 4 µg/mL (≈ 4.52 µM)
- Activity [2]: inactive
- diameter of the inhibition zone (DIZ) [3]: 13 mm
- Activity [4]: Active
- zone of inhibition at 30 µg/disc [5]: 10 mm
- IC50 [6]: 4.36 µg/mL (≈ 4.93 µM)
- MIC [6]: 8 µg/mL (≈ 9.05 µM)
- IC50 [7]: 2.18 µg/mL (≈ 2.47 µM)
- MIC [7]: 4 µg/mL (≈ 4.52 µM)
- fold change (FC) [8]: 17
- fold change (FC) [9]: 33
- fractional inhibitory concentration index (FICI) [10]: 0.53
- Activity [11]: Active
- Activity [12]: Active
- Activity [13]: inactive
- fractional inhibitory concentration index (FICI) [14]: 0.56
- fold change (FC) [15]: 2
- fractional inhibitory concentration index (FICI) [16]: 0.51
- fractional inhibitory concentration index (FICI) [17]: 1
- Activity [18]: Non-Toxic
- MBIC100 [19]: 32 µg/mL
- diameter of the inhibition zone (DIZ) [20]: 13 mm
- zone of inhibition at 30 µg/disc [21]: 14 mm
- fold change (FC) [22]: 67

SMILES: CN[C@H](CC(C)C)C(=O)N[C@H]1C(=O)N[C@@H](CC(N)=O)C(=O)N[C@H]2C(=O)N[C@H]3C(=O)N[C@H](C(=O)N[C@H](C(=O)O)c4cc(O)cc(O)c4-c4cc3ccc4O)[C@H](O)c3ccc(c(Cl)c3)Oc3cc2cc(c3O[C@@H]2O[C@H](CO)[C@@H](O)[C@H](O)[C@H]2O[C@H]2C[C@](C)(N)[C@H](O)[C@H](C)O2)Oc2ccc(cc2Cl)[C@H]1O [VANCOMYCIN]
- Activity [23]: <50%

SMILES: O=C(O)c1cn(C2CC2)c2cc(N3CCNCC3)c(F)cc2c1=O [CIPROFLOXACIN]
- Activity [23]: <50%

SMILES: CO/N=C(\C(=O)N[C@@H]1C(=O)N2C(C(=O)O)=C(COC(C)=O)CS[C@H]12)c1csc(N)n1 [CEFOTAXIME]
- Activity [23]: <50%

SMILES: C[C@H](CCC(=O)NCCNCCNCCNC(=O)CC[C@@H](C)[C@H]1CC[C@H]2[C@@H]3[C@H](O)C[C@@H]4C[C@H](O)CC[C@]4(C)[C@H]3C[C@H](O)[C@]12C)[C@H]1CC[C@H]2[C@@H]3[C@H](O)C[C@@H]4C[C@H](O)CC[C@]4(C)[C@H]3C[C@H](O)[C@]12C
- IC50 [1]: 12.1 µg/mL (≈ 13 µM)
- MIC [1]: 16 µg/mL (≈ 17.3 µM)
- Activity [2]: inactive
- Activity [13]: inactive
- zone of inhibition at 30 µg/disc [21]: 11 mm

SMILES: NCC[C@H](O)C(=O)N[C@@H]1C[C@H](N)[C@@H](O[C@H]2O[C@H](CN)[C@@H](O)[C@H](O)[C@H]2O)[C@H](O)[C@H]1O[C@H]1O[C@H](CO)[C@@H](O)[C@H](N)[C@H]1O [AMIKACIN]
- Activity [23]: <50%

— ChEMBL document CHEMBL4152391, “Bile Acid Oligomers and Their Combination with Antibiotics To Combat Bacterial Infections” (J Med Chem, 2018)
